# Test results published in ChEMBL document CHEMBL1157526, “Development of novel beta-amyloid probes based on 3,5-diphenyl-1,2,4-oxadiazole” (Bioorg Med Chem, 2008).
# Legend:
# [1] = Displacement of [125I]IMPY from amyloid beta (1-42) aggregates
# Summary of the method: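 Synthetic Aβ(1–42) dissolved at 0.25 mg/mL in 10 mM sodium phosphate, 1 mM EDTA, pH 7.4, aggregated 42 h at 37 °C with gentle constant shaking. Competition against [125I]IMPY (2200 Ci/mmol, >95% radiochemical purity). Filter-bound radioactivity gamma-counted, specific binding under 15% of total. IC50 from displacement curves, Ki by Cheng-Prusoff. Mean ± SEM of 3–6 independent experiments.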
# [2] = test system: Blood; assay: Biodistribution in ddY mouse blood at 0.5 uCi, iv after 30 mins; assay type: ADME, organism-based; conditions: in vivo, 0.5 h
# Summary of the method: (§1)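 Normal male-unspecified ddY mice (5-week-old, 22–25 g) given radioiodinated ligand by tail-vein injection, killed at set times post-injection. Organs removed and weighed, radioactivity counted in a gamma counter. Expressed as % injected dose per gram, stomach as % injected dose per organ. Mean (s.d.) of 3–5 animals per time point.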
# [3] = test system: Blood; assay: Biodistribution in ddY mouse blood at 0.5 uCi, iv after 10 mins; assay type: ADME, organism-based; conditions: in vivo; summary of the method: as §1
# [4] = test system: Kidney; assay: Biodistribution in ddY mouse kidney at 0.5 uCi, iv after 30 mins; assay type: ADME, organism-based; conditions: in vivo, 0.5 h; summary of the method: as §1
# [5] = test system: Pancreas; assay: Biodistribution in ddY mouse pancreas at 0.5 uCi, iv after 2 mins; assay type: ADME, organism-based; conditions: in vivo; summary of the method: as §1
# [6] = test system: Pancreas; assay: Biodistribution in ddY mouse pancreas at 0.5 uCi, iv after 10 mins; assay type: ADME, organism-based; conditions: in vivo; summary of the method: as §1
# [7] = test system: Pancreas; assay: Biodistribution in ddY mouse pancreas at 0.5 uCi, iv after 60 mins; assay type: ADME, organism-based; conditions: in vivo, 1 h; summary of the method: as §1
# [8] = test system: Intestine; assay: Biodistribution in ddY mouse intestine at 0.5 uCi, iv after 60 mins; assay type: ADME, organism-based; conditions: in vivo, 1 h; summary of the method: as §1
# [9] = test system: Spleen; assay: Biodistribution in ddY mouse spleen at 0.5 uCi, iv after 30 mins; assay type: ADME, organism-based; conditions: in vivo, 0.5 h; summary of the method: as §1
# [10] = test system: Liver; assay: Biodistribution in ddY mouse liver at 0.5 uCi, iv after 30 mins; assay type: ADME, organism-based; conditions: in vivo, 0.5 h; summary of the method: as §1
# [11] = test system: Intestine; assay: Biodistribution in ddY mouse intestine at 0.5 uCi, iv after 10 mins; assay type: ADME, organism-based; conditions: in vivo; summary of the method: as §1
# [12] = test system: Stomach; assay: Biodistribution in ddY mouse stomach at 0.5 uCi, iv after 2 mins; assay type: ADME, organism-based; conditions: in vivo; summary of the method: as §1
# [13] = test system: Liver; assay: Biodistribution in ddY mouse liver at 0.5 uCi, iv after 10 mins; assay type: ADME, organism-based; conditions: in vivo; summary of the method: as §1
# [14] = test system: Heart; assay: Biodistribution in ddY mouse heart at 0.5 uCi, iv after 10 mins; assay type: ADME, organism-based; conditions: in vivo; summary of the method: as §1
# [15] = test system: Kidney; assay: Biodistribution in ddY mouse kidney at 0.5 uCi, iv after 60 mins; assay type: ADME, organism-based; conditions: in vivo, 1 h; summary of the method: as §1
# [16] = test system: Blood; assay: Biodistribution in ddY mouse blood at 0.5 uCi, iv after 60 mins; assay type: ADME, organism-based; conditions: in vivo, 1 h; summary of the method: as §1
# [17] = test system: Brain; assay: Biodistribution in ddY mouse brain at 0.5 uCi, iv after 10 mins; assay type: ADME, organism-based; conditions: in vivo; summary of the method: as §1
# [18] = test system: Brain; assay: Biodistribution in ddY mouse brain at 0.5 uCi, iv after 60 mins; assay type: ADME, organism-based; conditions: in vivo, 1 h; summary of the method: as §1
# [19] = test system: Spleen; assay: Biodistribution in ddY mouse spleen at 0.5 uCi, iv after 10 mins; assay type: ADME, organism-based; conditions: in vivo; summary of the method: as §1
# [20] = test system: Blood; assay: Biodistribution in ddY mouse blood at 0.5 uCi, iv after 2 mins; assay type: ADME, organism-based; conditions: in vivo; summary of the method: as §1
# [21] = test system: Heart; assay: Biodistribution in ddY mouse heart at 0.5 uCi, iv after 30 mins; assay type: ADME, organism-based; conditions: in vivo, 0.5 h; summary of the method: as §1
# [22] = test system: Kidney; assay: Biodistribution in ddY mouse kidney at 0.5 uCi, iv after 10 mins; assay type: ADME, organism-based; conditions: in vivo; summary of the method: as §1
# [23] = test system: Heart; assay: Biodistribution in ddY mouse heart at 0.5 uCi, iv after 60 mins; assay type: ADME, organism-based; conditions: in vivo, 1 h; summary of the method: as §1
# [24] = test system: Kidney; assay: Biodistribution in ddY mouse kidney at 0.5 uCi, iv after 2 mins; assay type: ADME, organism-based; conditions: in vivo; summary of the method: as §1
# [25] = test system: Spleen; assay: Biodistribution in ddY mouse spleen at 0.5 uCi, iv after 60 mins; assay type: ADME, organism-based; conditions: in vivo, 1 h; summary of the method: as §1
# [26] = test system: Liver; assay: Biodistribution in ddY mouse liver at 0.5 uCi, iv after 60 mins; assay type: ADME, organism-based; conditions: in vivo, 1 h; summary of the method: as §1
# [27] = test system: Stomach; assay: Biodistribution in ddY mouse stomach at 0.5 uCi, iv after 60 mins; assay type: ADME, organism-based; conditions: in vivo, 1 h; summary of the method: as §1
# [28] = test system: Stomach; assay: Biodistribution in ddY mouse stomach at 0.5 uCi, iv after 10 mins; assay type: ADME, organism-based; conditions: in vivo; summary of the method: as §1
# [29] = test system: Intestine; assay: Biodistribution in ddY mouse intestine at 0.5 uCi, iv after 30 mins; assay type: ADME, organism-based; conditions: in vivo, 0.5 h; summary of the method: as §1
# [30] = test system: Brain; assay: Biodistribution in ddY mouse brain at 0.5 uCi, iv after 30 mins; assay type: ADME, organism-based; conditions: in vivo, 0.5 h; summary of the method: as §1
# [31] = test system: Pancreas; assay: Biodistribution in ddY mouse pancreas at 0.5 uCi, iv after 30 mins; assay type: ADME, organism-based; conditions: in vivo, 0.5 h; summary of the method: as §1
# [32] = test system: Stomach; assay: Biodistribution in ddY mouse stomach at 0.5 uCi, iv after 30 mins; assay type: ADME, organism-based; conditions: in vivo, 0.5 h; summary of the method: as §1
# [33] = test system: Heart; assay: Biodistribution in ddY mouse heart at 0.5 uCi, iv after 2 mins; assay type: ADME, organism-based; conditions: in vivo; summary of the method: as §1
# [34] = test system: Intestine; assay: Biodistribution in ddY mouse intestine at 0.5 uCi, iv after 2 mins; assay type: ADME, organism-based; conditions: in vivo; summary of the method: as §1
# [35] = test system: Spleen; assay: Biodistribution in ddY mouse spleen at 0.5 uCi, iv after 2 mins; assay type: ADME, organism-based; conditions: in vivo; summary of the method: as §1
# [36] = test system: Liver; assay: Biodistribution in ddY mouse liver at 0.5 uCi, iv after 2 mins; assay type: ADME, organism-based; conditions: in vivo; summary of the method: as §1
# [37] = test system: Brain; assay: Biodistribution in ddY mouse brain at 0.5 uCi, iv after 2 mins; assay type: ADME, organism-based; conditions: in vivo; summary of the method: as §1
Ki [1] [nM],Drug uptake [2] [% ID/g],Drug uptake [3] [% ID/g],Drug uptake [4] [% ID/g],Drug uptake [5] [% ID/g],Drug uptake [6] [% ID/g],Drug uptake [7] [% ID/g],Drug uptake [8] [% ID/g],Drug uptake [9] [% ID/g],Drug uptake [10] [% ID/g],Drug uptake [11] [% ID/g],Drug uptake [12] [% ID/organ],Drug uptake [13] [% ID/g],Drug uptake [14] [% ID/g],Drug uptake [15] [% ID/g],Drug uptake [16] [% ID/g],Drug uptake [17] [% ID/g],Drug uptake [18] [% ID/g],Drug uptake [19] [% ID/g],Drug uptake [20] [% ID/g],SMILES,further results
14.3,,,,,,,,,,,,,,,,,,,,CNc1ccc(-c2nc(-c3ccc(I)cc3)no2)cc1,
,1.52,1.84,3.39,3.34,3.91,1.88,8.46,2.84,8.53,2.83,1.08,12.37,3.05,3.02,1.54,1.98,2.7,4.7,3.54,CNc1ccc(-c2nc(-c3ccc([125I])cc3)no2)cc1,Drug uptake [21]: 1.68 % ID/g; Drug uptake [22]: 5.3 % ID/g; Drug uptake [23]: 1.27 % ID/g; Drug uptake [24]: 9.53 % ID/g; Drug uptake [25]: 2.14 % ID/g; Drug uptake [26]: 7.3 % ID/g; Drug uptake [27]: 7.38 % ID/organ; Drug uptake [28]: 2.32 % ID/organ; Drug uptake [29]: 5.67 % ID/g; Drug uptake [30]: 2.56 % ID/g; Drug uptake [31]: 3.06 % ID/g; Drug uptake [32]: 4.89 % ID/organ; Drug uptake [33]: 9.51 % ID/g; Drug uptake [34]: 1.36 % ID/g; Drug uptake [35]: 4.58 % ID/g; Drug uptake [36]: 14.62 % ID/g; Drug uptake [37]: 1.44 % ID/g
47.1,,,,,,,,,,,,,,,,,,,,Oc1ccc(-c2nc(-c3ccc(I)cc3)no2)cc1,
15.4,,,,,,,,,,,,,,,,,,,,CN(C)c1ccc(-c2nc(-c3ccc(I)cc3)no2)cc1,
4.3,,,,,,,,,,,,,,,,,,,,COc1ccc(-c2nc(-c3ccc(I)cc3)no2)cc1,
,1.79,2.41,4.81,3.17,3.8,2.47,5.37,3.11,5.89,2.4,1.28,8.27,4.81,3.31,1.56,1.45,2.32,4.56,5.42,CN(C)c1ccc(-c2nc(-c3ccc([125I])cc3)no2)cc1,Drug uptake [21]: 2.2 % ID/g; Drug uptake [22]: 7.67 % ID/g; Drug uptake [23]: 1.24 % ID/g; Drug uptake [24]: 7.83 % ID/g; Drug uptake [25]: 2.41 % ID/g; Drug uptake [26]: 5.15 % ID/g; Drug uptake [27]: 5.75 % ID/organ; Drug uptake [28]: 3.28 % ID/organ; Drug uptake [29]: 4.12 % ID/g; Drug uptake [30]: 2.23 % ID/g; Drug uptake [31]: 2.86 % ID/g; Drug uptake [32]: 4.8 % ID/organ; Drug uptake [33]: 11.04 % ID/g; Drug uptake [34]: 1.59 % ID/g; Drug uptake [35]: 6.26 % ID/g; Drug uptake [36]: 13.94 % ID/g; Drug uptake [37]: 1.07 % ID/g
,1.23,1.63,3.85,4.55,4.94,1.45,8.21,2.13,6.13,3.53,0.62,9.35,4.44,2.95,1.12,2.76,2.01,3.62,1.96,COc1ccc(-c2nc(-c3ccc([125I])cc3)no2)cc1,Drug uptake [21]: 1.84 % ID/g; Drug uptake [22]: 6.22 % ID/g; Drug uptake [23]: 1.35 % ID/g; Drug uptake [24]: 8.77 % ID/g; Drug uptake [25]: 1.34 % ID/g; Drug uptake [26]: 4.44 % ID/g; Drug uptake [27]: 3.16 % ID/organ; Drug uptake [28]: 1.64 % ID/organ; Drug uptake [29]: 6.62 % ID/g; Drug uptake [30]: 2.82 % ID/g; Drug uptake [31]: 2.84 % ID/g; Drug uptake [32]: 2.46 % ID/organ; Drug uptake [33]: 11.3 % ID/g; Drug uptake [34]: 1.7 % ID/g; Drug uptake [35]: 4.41 % ID/g; Drug uptake [36]: 11.92 % ID/g; Drug uptake [37]: 2.06 % ID/g
14.2,,,,,,,,,,,,,,,,,,,,Nc1ccc(-c2nc(-c3ccc(I)cc3)no2)cc1,
,3.09,2.32,5.86,3.69,3.88,2.83,8.33,6.89,14.89,3.08,0.92,17.37,4.02,5.15,2.99,2.48,3.29,8.87,4.55,Nc1ccc(-c2nc(-c3ccc([125I])cc3)no2)cc1,Drug uptake [21]: 3.48 % ID/g; Drug uptake [22]: 6.94 % ID/g; Drug uptake [23]: 3.51 % ID/g; Drug uptake [24]: 8.24 % ID/g; Drug uptake [25]: 5.02 % ID/g; Drug uptake [26]: 12.33 % ID/g; Drug uptake [27]: 5.15 % ID/organ; Drug uptake [28]: 1.7 % ID/organ; Drug uptake [29]: 5.84 % ID/g; Drug uptake [30]: 3.32 % ID/g; Drug uptake [31]: 3.36 % ID/g; Drug uptake [32]: 4.05 % ID/organ; Drug uptake [33]: 9.29 % ID/g; Drug uptake [34]: 1.5 % ID/g; Drug uptake [35]: 6.13 % ID/g; Drug uptake [36]: 21.36 % ID/g; Drug uptake [37]: 1.61 % ID/g
